IDE cell activ: IDE (human) activation, cell-based | P14735 | HEK cells, FAbeta-B cleavage, fluorescence polarization; 0% vehicle, 100% cell-free pure enzyme wells | activation, % at 5.96 µM | actives 0.073% (n = 340,000) | AID 493087;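 active = activation above the mean of all tested compounds plus 3 SD, set per screening campaign, cut at about 17% in these data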
Target sequence (P14735 whole entry, looked up): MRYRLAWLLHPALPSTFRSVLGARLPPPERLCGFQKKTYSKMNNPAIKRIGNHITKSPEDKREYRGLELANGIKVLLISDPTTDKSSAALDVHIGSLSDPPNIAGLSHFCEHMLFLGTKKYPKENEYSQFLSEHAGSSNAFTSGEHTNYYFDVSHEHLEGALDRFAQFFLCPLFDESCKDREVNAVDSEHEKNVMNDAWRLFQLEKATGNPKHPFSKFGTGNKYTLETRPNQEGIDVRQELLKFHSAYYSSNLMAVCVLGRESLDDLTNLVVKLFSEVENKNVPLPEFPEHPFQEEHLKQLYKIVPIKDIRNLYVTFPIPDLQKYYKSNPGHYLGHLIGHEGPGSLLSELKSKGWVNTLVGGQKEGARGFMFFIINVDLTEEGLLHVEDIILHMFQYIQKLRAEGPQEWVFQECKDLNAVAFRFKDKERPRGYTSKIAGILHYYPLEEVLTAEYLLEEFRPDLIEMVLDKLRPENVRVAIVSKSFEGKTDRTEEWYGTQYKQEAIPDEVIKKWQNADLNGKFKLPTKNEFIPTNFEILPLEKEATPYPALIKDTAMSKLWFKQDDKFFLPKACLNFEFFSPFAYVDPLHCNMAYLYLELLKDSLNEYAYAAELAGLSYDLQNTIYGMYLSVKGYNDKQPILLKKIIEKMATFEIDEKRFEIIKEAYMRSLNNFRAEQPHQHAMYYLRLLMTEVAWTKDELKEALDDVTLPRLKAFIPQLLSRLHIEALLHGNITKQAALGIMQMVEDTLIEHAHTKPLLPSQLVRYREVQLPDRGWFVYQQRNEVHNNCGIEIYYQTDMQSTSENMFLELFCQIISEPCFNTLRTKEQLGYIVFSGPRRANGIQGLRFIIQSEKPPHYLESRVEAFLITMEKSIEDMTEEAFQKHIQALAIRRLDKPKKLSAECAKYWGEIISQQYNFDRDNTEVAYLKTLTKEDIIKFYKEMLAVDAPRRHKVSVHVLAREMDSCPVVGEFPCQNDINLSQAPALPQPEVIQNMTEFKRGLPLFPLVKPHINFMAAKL
HNF4A DNA FP: change in binding of human HNF4 alpha to DNA | HNF4a-FITC DNA binding, fluorescence polarization, 1 h | activity change, % at 10 µM | actives 0.3% (n = 360,000) | P41235; in the data active = activity change above about 30%, passing the limit was not always enough
Rpn11 inh: Rpn11 (human) deubiquitinase inhibition; inhibition, % at 20 µM; human 26S proteasome, Ub4-pepOG fluorescence polarization; 20S core pre-blocked with epoxomicin; actives 0.59% (n = 360,000);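 active = inhibition at 20 µM, scaled to each plate's controls, above about 33%, limit read from the data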
CSN inh: CSN deneddylation inhibition; Q92905; Purified CSN, SCF-Nedd8-OG deneddylation, fluorescence polarization; inhibition, % at 12.5 µM; actives 0.38% (n = 360,000); AID 651999;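 active = pattern-corrected inhibition above about 35%, with an unprinted fluorescence ratio check between 0.5 and 1.5, limit read from the data, passing the limit was not always enough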
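Detection – fluorescence polarization · System – HEK293T-derived human Csn5 enzyme · Controls – substrate-only high control, full reaction low control · Timing – 90 min, room temperature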
TPT1 inhibitor: inhibitors of Candida albicans tRNA 2'-phosphotransferase TPT1; recombinant caTPT1, FP RNA substrate dephosphorylation; inhibition, % at 5 µM; actives 0.81% (n = 300,000);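 active = inhibition above the mean of all tested compounds plus 3 SD, set per screening campaign, cut at about 24% in these data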
IDE inh: inhibitors of human insulin-degrading enzyme in cells; HEK cells, FAbetaB cleavage, fluorescence polarization; inhibition, % at 5.59 µM; actives 0.41% (n = 320,000); AID 434962;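 active = percent inhibition above the average of all tested compounds plus 3 SD, set per screening campaign, cut at about 16% in these data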;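 also: IDE supplied by intact live HEK cells; FP after avidin binding of uncleaved biotin substrate so inhibition keeps polarization high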
TPT1 inh confirm: confirmation of Candida albicans TPT1 inhibitors | shares compounds with TPT1 inhibitor | recombinant caTPT1, fluorescence polarization, RNase T1 coupled | inhibition, % at 5 µM | actives 74% (n = 2,400);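 active = inhibition above the primary screen limit, the mean inhibition of all tested compounds plus 3 SD, cut at about 25% in these data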
RNase T1 inh: RNase T1 inhibition in TPT1 counter-screen; shares compounds with TPT1 inhibitor; RNase T1 cleavage, fluorescence polarization, 1536-well; inhibition, % at 5 µM; actives 83% (n = 2,400); AID 2153;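 active = inhibition above the solvent-only control well mean plus 3 SD, limit set per screening run, cut at about 23% in these data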;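 also: inhibitors block cleavage so intact labeled substrate keeps polarization high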
IDE inh confirm: confirmation of human insulin-degrading enzyme inhibitors in cells | inhibition, % at 5.59 µM | actives 51% (n = 1,200) | shares compounds with IDE inh | HEK cells, FAbetaB cleavage, fluorescence polarization;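 active = mean inhibition across triplicate wells above the cutoff set by the earlier primary insulin-degrading enzyme screen, cut at about 16% in these data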
HEK293 tox: kills HEK cells in IDE inhibitor counter-screen; shares compounds with IDE inh; HEK293 cytotoxicity, ATP luminescence; inhibition, % at 5.59 µM; actives 28% (n = 1,200); AID 449730; in the data active = inhibition above about 22%
Rpn11 confirm: confirmation of human proteasome Rpn11 inhibitors | AID 602318 | inhibition, % at 20 µM | purified human 26S proteasome, Ub4-pepOG fluorescence polarization; proteasome pretreated with epoxomicin | shares compounds with Rpn11 inh | actives 29% (n = 1,900)
MMP-2 counter-1: blocks human MMP-2, flagging nonselective RPN11 hits | shares compounds with Rpn11 inh | recombinant MMP-2, FRET peptide cleavage fluorescence | inhibition, % at 20 µM | actives 4% (n = 1,900) | AID 602330;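 also: human MMP-2 activated beforehand with APMA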
Thrombin inh: blocks bovine thrombin, flagging nonselective RPN11 hits. actives 13% (n = 1,900). bovine thrombin cleavage of Ub4-pepOG, fluorescence polarization. inhibition, % at 20 µM. AID 602333. shares compounds with Rpn11 inh;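 active = mean inhibition at least 40% at 20 µM, or signal 3 deviations below plate average, so some actives read negative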
CSN deneddyl val: validation of inhibitors of human CSN-mediated cullin deneddylation; shares compounds with CSN inh; Csn5 deneddylation of SCF-Nedd8OG, fluorescence polarization, 90 min; inhibition, % at 16.6 µM; actives 62% (n = 540); AID 720654; in the data active = inhibition above about 50%
MMP-2 counter-2: counter-screen for CSN deneddylation inhibitors: human MMP-2 inhibition; shares compounds with CSN inh; recombinant MMP-2, FRET substrate fluorescence, 60 min; inhibition, % at 16.6 µM; actives 33% (n = 540); AID 720655;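 active = corrected plate-normalized z-score of 5 or more, or -5 or less, or inhibition of 15% or more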
Thrombin cntr: thrombin (bovine) inhibition, counter-screen for CSN hits; shares compounds with CSN inh; bovine thrombin cleavage of Ub4-pepOG, fluorescence polarization; inhibition, % at 16.6 µM; actives 49% (n = 540);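 active = inhibition at or above a set limit, with a fluorescence interference ratio between 0.5 and a set maximum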
HNF4a DNA conf: change in binding of human HNF4 alpha to DNA, retest | shares compounds with HNF4A DNA FP | HNF4A-FITC DNA binding, fluorescence polarization, 1 h | activity change, % at 12.5 µM | actives 99% (n = 210) | AID 1224897; call rule not given here
Hits are given with their value; – = inactive; · = not tested or not shown. Hits are enriched below; roughly 1.7% of the tested compounds scored in any of these assays. Rule as the data show it, unless noted: active = inhibition above about 40%; inactive = the rest.

SMILES	IDE cell activ	HNF4A DNA FP	Rpn11 inh	CSN inh	TPT1 inhibitor	IDE inh	TPT1 inh confirm	RNase T1 inh	others
COc1ccc2c3c([nH]c2c1)C(C)NCC3 (stereo not drawn)	–	42	78	–	27	–	–	–	Rpn11 confirm=58;MMP-2 counter-1=–;Thrombin inh=48;HNF4a DNA conf=55
CN(Cc1cccc(-c2ccncc2)c1)C(=O)Oc1ccc([N+](=O)[O-])cc1	·	–	·	–	·	·	·	·
CC1=NN(c2ccccc2)C(=O)C1/C=C1\C(=O)NC(=O)N(c2cc(C)cc(C)c2)C1=O (stereo not drawn)	–	–	–	–	–	–	·	·
CCOC(=O)[C@]12Cc3cc(OC)ccc3[C@H]1N(CCC(=O)OC)C(=O)c1cc(OC)ccc12	·	–	·	–	·	·	·	·
O=C1NC(=O)N(Cc2ccc(F)cc2)C(=O)/C1=C\C=C\c1ccco1	–	–	·	99	90	19	48	63	IDE inh confirm=–;HEK293 tox=–;CSN deneddyl val=73;MMP-2 counter-2=–;Thrombin cntr=17
Cn1cccc1/C=C1/C(=O)NC(=S)N(Cc2ccc(F)cc2)C1=O	–	–	–	–	–	–	·	·
COc1ccccc1C(=O)Nc1ccc2c(c1)CC1(C(=O)N(C)C(=O)N(C)C1=O)C1CCCN21 (stereo not drawn)	–	–	–	–	–	–	·	·
O=C1NC(=O)N(Cc2ccccc2Cl)C(=O)/C1=C/N1CCOCC1	–	37	·	–	40	–	47	60	HNF4a DNA conf=54
COc1ccc(N2C(=O)/C(=C/c3ccc(C)o3)C(=O)NC2=S)c(OC)c1	–	–	51	–	–	–	·	·	Rpn11 confirm=–;MMP-2 counter-1=–;Thrombin inh=40
CCOC(=O)[C@]12Cc3cc4ccccc4cc3[C@H]1N(Cc1ccccc1)C(=O)c1cc(OC)ccc12	·	–	·	–	·	·	·	·
Clc1ccc(OCC#CCN2CCCC2)cc1	–	–	–	–	–	–	·	·
COc1ccc(N=Nc2c(O)[nH]c(=S)[nH]c2=O)cc1	–	80	·	58	60	–	55	70	HNF4a DNA conf=118
CCc1ccccc1N1C(=O)/C(=C/c2ccc(N3CCN(C)CC3)o2)C(=O)NC1=S	–	55	·	128	106	–	142	138	CSN deneddyl val=–;MMP-2 counter-2=–;Thrombin cntr=77
O=c1cc(C(F)(F)F)c2cc3c4c(c2o1)CCCN4CCC3	–	–	–	–	–	128	·	·	IDE inh confirm=26;HEK293 tox=–
COc1cc(O)c2c(c1)/C=C/C[C@H](O)[C@H](O)C(=O)CCC[C@H](C)OC2=O	·	–	–	–	·	·	·	·
O=c1[nH]c(O)c(N=Nc2ccc(S(=O)(=O)N3CCOCC3)cc2)c(=O)[nH]1	–	–	–	–	–	–	·	·
O=[N+]([O-])c1ccc(NCc2ccccc2)c2nonc12	·	·	·	·	–	34	·	·	IDE inh confirm=26;HEK293 tox=–
Cc1cc(C)cc(N2C(=O)NC(=O)/C(=C\C=C\c3ccco3)C2=O)c1	–	–	–	59	47	–	45	62	CSN deneddyl val=59;MMP-2 counter-2=–;Thrombin cntr=24
CC(=O)N1N=C(c2c(O)n(C)c(=O)n(C)c2=O)CC1c1ccccc1 (stereo not drawn)	–	–	–	–	–	–	·	·
CC(C)c1ccc(N2C(=O)NC(=O)/C(=C/C=C/c3ccco3)C2=O)cc1	–	66	·	135	102	–	70	72	CSN deneddyl val=–;MMP-2 counter-2=–;Thrombin cntr=52
O=C(O)c1ccc(/C=C/c2nc3ccccc3c(=O)n2-c2ccc(Br)cc2)cc1	–	–	–	–	–	–	·	·
CCc1ccc(N2C(=O)NC(=O)/C(=C\C=C\c3ccco3)C2=O)cc1	–	–	·	86	58	–	51	68	CSN deneddyl val=–;MMP-2 counter-2=–;Thrombin cntr=–
COc1ccc(N2C(=O)/C(=C/c3ccc(OC)c(OC)c3)C(=O)NC2=S)cc1	–	–	53	–	·	·	·	·	Rpn11 confirm=–;MMP-2 counter-1=–;Thrombin inh=–
CCOC(=O)[C@]12Cc3ccccc3[C@H]1N(CCC(=O)OC)C(=O)c1cc(OC)ccc12	·	–	·	–	·	·	·	·
O=C1NC(=O)N(c2ccc3c(c2)OCO3)C(=O)/C1=C\c1ccc(N2CCCCC2)o1	–	–	·	89	126	19	148	145	IDE inh confirm=21;HEK293 tox=–;CSN deneddyl val=138;MMP-2 counter-2=–;Thrombin cntr=–
SMILES	IDE cell activ	HNF4A DNA FP	Rpn11 inh	CSN inh	TPT1 inhibitor	IDE inh	TPT1 inh confirm	RNase T1 inh	others
CCNC(=S)NCCC1=c2ccccc2=N/C1=C\c1c(O)n(C)c(=O)n(C)c1=O	·	–	–	–	–	–	·	·
O=c1[nH]c(O)c(N=Nc2ccc3c(c2)OCCO3)c(=O)[nH]1	–	–	55	–	–	–	·	·	Rpn11 confirm=–;MMP-2 counter-1=–;Thrombin inh=–
CCOC(=O)CNC(=O)N1Cc2cc(N3CCOCC3)ccc2-n2nncc2C1	·	–	–	–	·	·	·	·
Nc1c(C(=O)NCCN2CCOCC2)c2nc3ccccc3nc2n1Cc1ccccc1	–	–	–	–	–	–	·	·
COc1ccccc1-n1c(/C=C/c2ccc(O)cc2)nc2ccccc2c1=O	–	–	–	–	–	90	·	·	IDE inh confirm=128;HEK293 tox=–
O=c1c(C=NCc2cccs2)c(O)n(C2CCCCC2)c(=O)n1C1CCCCC1	–	–	–	–	–	–	·	·

Screening data from PubChem.
